Key:
[1] = molecular target: T1, KIF15-N420 (Homo sapiens, UniProt Q9NS87); experiment: Enzyme-coupled ATPase assay, concentration response; assay type: biochemical; settings: 2 mM ATP, 5 μM microtubules
T1 sequence (Q9NS87 1-420 limits assumed): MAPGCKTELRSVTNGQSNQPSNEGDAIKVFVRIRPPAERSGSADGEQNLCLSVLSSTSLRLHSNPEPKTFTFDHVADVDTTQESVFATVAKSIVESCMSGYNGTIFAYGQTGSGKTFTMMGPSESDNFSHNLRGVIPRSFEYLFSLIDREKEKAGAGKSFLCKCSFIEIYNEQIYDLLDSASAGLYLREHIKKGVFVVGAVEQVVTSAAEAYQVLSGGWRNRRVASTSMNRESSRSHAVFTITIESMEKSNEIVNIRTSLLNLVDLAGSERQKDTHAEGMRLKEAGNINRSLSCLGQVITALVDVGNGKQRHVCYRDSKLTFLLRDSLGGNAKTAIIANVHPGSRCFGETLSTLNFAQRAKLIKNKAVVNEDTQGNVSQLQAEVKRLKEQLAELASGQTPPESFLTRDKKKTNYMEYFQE
Outline: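 Concentration response used the same NADH-coupled KIF15-N420 reaction (A340, 25°C), with 2 mM ATP and 5 μM microtubules at every test-compound concentration. Eight compound concentrations were tested. Curves were built from repeated measurements plotted as mean ± SEM.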

[2] = system: KIRC-1 cells; experiment: Preanaphase spindle monopolarity, KIRC-1 cells; assay type: cell-based, human
Outline: (§1)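 TP53–/– RPE-1 and KIRC-1 cells were grown in DMEM with 10% FBS, penicillin and streptomycin; KIRC-1 medium also contained 10 μM STLC. Cells on coverslips were treated overnight with increasing test-compound concentrations or DMSO. They were then methanol-fixed and stained for KIF15, tubulin and DNA. Preanaphase spindles were scored monopolar or bipolar, in triplicate with n = 100 per replicate (± SEM).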

[3] = system: TP53–/– RPE-1 cells; experiment: Preanaphase spindle morphology, RPE-1 cells; assay type: cell-based, human; settings: increasing concentrations
Outline: as §1

[4] = molecular target: T2, HSET (Homo sapiens, UniProt Q9BW19); experiment: Microtubule gliding assay, HSET; assay type: biochemical; settings: 24 µM Munesib-1 or 100 µM Fift-IN
T2 sequence (Q9BW19 1-673): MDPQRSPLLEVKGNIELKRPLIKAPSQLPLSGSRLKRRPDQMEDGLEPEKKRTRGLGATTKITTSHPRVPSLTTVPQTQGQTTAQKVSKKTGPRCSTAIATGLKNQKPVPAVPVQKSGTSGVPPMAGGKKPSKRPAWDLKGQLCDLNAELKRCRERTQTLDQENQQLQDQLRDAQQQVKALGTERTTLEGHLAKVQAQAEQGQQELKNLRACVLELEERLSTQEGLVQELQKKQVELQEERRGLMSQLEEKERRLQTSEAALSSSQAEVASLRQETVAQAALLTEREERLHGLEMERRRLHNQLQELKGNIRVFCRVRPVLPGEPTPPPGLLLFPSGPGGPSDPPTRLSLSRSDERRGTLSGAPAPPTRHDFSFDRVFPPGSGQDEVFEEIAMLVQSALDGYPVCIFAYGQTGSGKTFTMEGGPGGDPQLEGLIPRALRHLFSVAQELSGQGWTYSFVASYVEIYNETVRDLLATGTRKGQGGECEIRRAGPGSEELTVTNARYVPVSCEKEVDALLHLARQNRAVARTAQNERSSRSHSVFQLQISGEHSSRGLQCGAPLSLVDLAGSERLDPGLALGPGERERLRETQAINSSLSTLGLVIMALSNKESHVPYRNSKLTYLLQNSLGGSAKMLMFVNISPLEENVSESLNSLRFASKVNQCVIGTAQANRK
Outline: (§2)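 Gliding assays with other motors used His6-Eg5, His6-EGFP-HSET or K560 (truncated kinesin-1), with test compound at 24 µM or 100 µM. Frames were captured every 5 s for 1 min at 100×. Velocity was the distance travelled in 1 min, from ≥15 microtubules at each of three locations (n ≥ 50 per slide).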

[5] = molecular target: T3, Eg5 (Homo sapiens, UniProt P52732); experiment: Microtubule gliding assay, Eg5; assay type: biochemical; settings: 24 µM Munesib-1 or 100 µM Fift-IN
T3 sequence (P52732 1-1056): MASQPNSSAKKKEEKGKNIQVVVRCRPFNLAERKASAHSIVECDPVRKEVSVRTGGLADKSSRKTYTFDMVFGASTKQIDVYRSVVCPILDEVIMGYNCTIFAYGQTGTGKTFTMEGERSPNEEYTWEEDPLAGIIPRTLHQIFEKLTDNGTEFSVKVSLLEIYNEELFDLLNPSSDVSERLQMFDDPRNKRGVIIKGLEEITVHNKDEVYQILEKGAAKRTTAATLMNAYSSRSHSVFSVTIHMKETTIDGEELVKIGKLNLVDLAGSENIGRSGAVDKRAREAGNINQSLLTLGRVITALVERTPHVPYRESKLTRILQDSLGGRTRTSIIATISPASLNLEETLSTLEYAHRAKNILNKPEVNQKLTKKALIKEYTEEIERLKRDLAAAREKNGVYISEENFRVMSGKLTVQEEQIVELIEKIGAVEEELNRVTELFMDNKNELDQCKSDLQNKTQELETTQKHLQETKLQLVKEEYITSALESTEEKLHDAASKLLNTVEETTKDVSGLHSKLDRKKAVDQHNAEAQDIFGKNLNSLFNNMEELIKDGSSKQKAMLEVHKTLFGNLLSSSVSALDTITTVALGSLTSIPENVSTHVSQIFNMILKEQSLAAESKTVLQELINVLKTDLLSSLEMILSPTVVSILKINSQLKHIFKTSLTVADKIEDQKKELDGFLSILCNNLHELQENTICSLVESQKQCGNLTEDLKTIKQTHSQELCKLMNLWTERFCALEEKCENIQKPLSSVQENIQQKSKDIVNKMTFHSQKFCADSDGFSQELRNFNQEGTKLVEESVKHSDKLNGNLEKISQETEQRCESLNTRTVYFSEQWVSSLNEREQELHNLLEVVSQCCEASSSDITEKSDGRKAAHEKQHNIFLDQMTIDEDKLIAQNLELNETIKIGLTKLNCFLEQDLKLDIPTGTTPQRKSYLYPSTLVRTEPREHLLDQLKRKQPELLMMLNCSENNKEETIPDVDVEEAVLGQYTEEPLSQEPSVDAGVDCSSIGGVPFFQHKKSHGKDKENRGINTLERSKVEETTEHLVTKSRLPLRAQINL
Outline: as §2

Q: For `COC(=O)c1ccc2c(c1)N(C)S(=O)(=O)c1cnc(SC)nc1-2` [Munesib-1, Methyl 6-methyl-2-(methylthio)-6H-benzo[c]pyrimido[4,5-e][1,2]thiazine-8-carboxylate 5,5-dioxide], which IC50 [1] is on record?
A: The IC50 was 2.8 µM.

Q: And the “effect on monopolar spindles compared with Fift-IN” value ([2]; 75 μM)?
A: Its value is “comparatively modest”.

Q: And the monopolar spindles ([2]; 75 μM)?
A: The monopolar spindles was “less than 70%”.

Q: And the “monopolarity index relative to cells treated with DMSO” value ([2]; increasing concentrations)?
A: Its value is “concentration-dependent increase”.

Q: What about the “effect on spindle morphology” value [3] of the same compound?
A: Its value is “little effect on spindle morphology”.

Q: And the “inhibition of microtubule gliding, HSET” value [4]?
A: The value was “neither substantially inhibited”.

Q: And the “inhibition of microtubule gliding, Eg5” value [5]?
A: The value was “neither substantially inhibited”.

From paper PMC9727797 (Molecular Biology of the Cell, 2022)
